Results reported in ChEMBL document CHEMBL2380272, “Biological evaluation of bisbenzaldehydes against four Mycobacterium species” (Eur J Med Chem, 2013).
In brackets after ≈: the same amount, converted by molar mass.

Tests used:
[1] = system: Mycobacterium tuberculosis; assay: Antimycobacterial activity against multidrug-resistant Mycobacterium tuberculosis LAM-1 clinical isolate assessed as growth inhibition after 6 days by BACTEC 460-TB method; format: functional; conditions: LAM-1, 144 h
Method in brief: (§1)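 BACTEC 460-TB radiometric assay measuring 14CO2 from 14C-palmitic acid. The MDR LAM-1 isolate was precultured to growth index 300, then inoculated into a fresh vial with compound dilutions made in 7H9 + 10% OADC. Final concentrations were 0.4–1.2 µM. GI was read daily. MIC90 and MIC99 came from comparison with untreated controls diluted 10- and 100-fold. A 0.1 µg/mL isoniazid culture served as the resistance control.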

[2] = system: Mycobacterium tuberculosis; assay: Antimycobacterial activity against multidrug-resistant Mycobacterium tuberculosis LAM-1 clinical isolate assessed as growth inhibition at 1 to 1.2 uM after 6 days by BACTEC 460-TB method relative to 10 to 100 times diluted untreated control; format: functional; method in brief: as §1

Row | SMILES | MIC90 [1] [µM] | growth inhibition (GI) [2] [%]
1 | O=Cc1ccc(OCCCCCCCCCOc2ccc(C=O)cc2)cc1 | 0.6 (≈ 0.221 µg/mL) | –
2 | O=Cc1ccc(OCCCCCCCCCCOc2ccc(C=O)cc2)cc1 | 0.6 (≈ 0.229 µg/mL) | –
3 | O=Cc1ccc(OCCCCCCCCCCCOc2ccc(C=O)cc2)cc1 | 0.6 (≈ 0.238 µg/mL) | 99
4 | O=Cc1ccc(OCCCCCCCCCCCCOc2ccc(C=O)cc2)cc1 | 0.4 (≈ 0.164 µg/mL) | 99
